Measured values reported in ChEMBL document CHEMBL1671684, “In vitro resistance profile of the hepatitis C virus NS3/4A protease inhibitor TMC435” (Antimicrob Agents Chemother, 2010).
Calls of active or inactive are those of the source. No cut-off for these calls is given here.

Experiments:
Hepatitis C virus [1] = assay: Ratio of EC50 for Hepatitis C virus subtype 1b expressing NS3 Q80R mutant to EC50 for Hepatitis C virus subtype 1b expressing WT NS3 infected in HuH7 cells after 48 hrs by luciferase reporter assay; type: functional, Hepacivirus hominis, genotype 1b, Huh-7
How it was run: (§1)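 Transient replicon assay: site-directed single or multiple NS3 mutations engineered into genotype 1b (con1, clone ET) subgenomic bicistronic replicon with luciferase reporter and adaptive mutations E1202G, T1280I, K1846T. Huh7-lunet cells electroporated with 10 μg wild-type or mutant replicon RNA, seeded 4,000 cells/well with nine-point inhibitor dilution; 48 h, 37°C, 5% CO2; luminescence read-out. EC50 as median of individual experiments; fold change versus parental replicon EC50.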

Hepatitis C virus [2] = assay: Ratio of EC50 for Hepatitis C virus subtype 1b expressing NS3 V36 M mutant to EC50 for Hepatitis C virus subtype 1b expressing WT NS3 infected in HuH7 cells after 48 hrs by luciferase reporter assay; type: functional, Hepacivirus hominis, genotype 1b, Huh-7; how it was run: as §1
Hepatitis C virus [3] = assay: Ratio of EC50 for Hepatitis C virus subtype 1b expressing NS3 R155Q mutant to EC50 for Hepatitis C virus subtype 1b expressing WT NS3 infected in HuH7 cells after 48 hrs by luciferase reporter assay; type: functional, Hepacivirus hominis, genotype 1b, Huh-7; how it was run: as §1
Hepatitis C virus [4] = assay: Ratio of EC50 for Hepatitis C virus subtype 1b expressing NS3 D168Y mutant to EC50 for Hepatitis C virus subtype 1b expressing WT NS3 infected in HuH7 cells after 48 hrs by luciferase reporter assay; type: functional, Hepacivirus hominis, genotype 1b, Huh-7; how it was run: as §1
Hepatitis C virus [5] = assay: Antiviral activity against Hepatitis C virus subtype 1b expressing NS3 R155T mutant infected in HuH7 cells after 48 hrs by luciferase reporter assay; type: functional, organism-based, Hepacivirus hominis; conditions: genotype 1b, Huh-7, 48 h
How it was run: (§2)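 Genotype 1b con1 subgenomic bicistronic replicon (clone ET) with luciferase reporter and adaptive mutations E1202G, T1280I, K1846T, carrying site-directed NS3 single or double mutations. 10 μg wild-type or mutant replicon RNA electroporated into Huh7-lunet cells, seeded 4,000 cells/well over a nine-point inhibitor dilution series, 48 h at 37°C, 5% CO2, then luminescence read. EC50 taken as median of individual experiments; fold change relative to parental replicon EC50.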

Hepatitis C virus [6] = assay: Antiviral activity against Hepatitis C virus subtype 1b expressing NS3 V170T mutant infected in HuH7 cells after 48 hrs by luciferase reporter assay; type: functional, organism-based, Hepacivirus hominis; conditions: genotype 1b, Huh-7, 48 h; how it was run: as §2
Hepatitis C virus [7] = assay: Ratio of EC50 for Hepatitis C virus subtype 1b expressing NS3 T54A mutant to EC50 for Hepatitis C virus subtype 1b expressing WT NS3 infected in HuH7 cells after 48 hrs by luciferase reporter assay; type: functional, Hepacivirus hominis, genotype 1b, Huh-7; how it was run: as §1
Hepatitis C virus [8] = assay: Ratio of EC50 for Hepatitis C virus subtype 1b expressing NS3 Q80R and R155K mutant to EC50 for Hepatitis C virus subtype 1b expressing WT NS3 infected in HuH7 cells after 48 hrs by luciferase reporter assay; type: functional, Hepacivirus hominis, genotype 1b, Huh-7; how it was run: as §1
Hepatitis C virus [9] = assay: Ratio of EC50 for Hepatitis C virus subtype 1b expressing NS3 A156V mutant to EC50 for Hepatitis C virus subtype 1b expressing WT NS3 infected in HuH7 cells after 48 hrs by luciferase reporter assay; type: functional, Hepacivirus hominis, genotype 1b, Huh-7; how it was run: as §2
Hepatitis C virus [10] = assay: Antiviral activity against Hepatitis C virus subtype 1b expressing NS3 F43S and D168E mutant infected in HuH7 cells after 48 hrs by luciferase reporter assay; type: functional, organism-based, Hepacivirus hominis; conditions: genotype 1b, Huh-7, 48 h; how it was run: as §2
Hepatitis C virus [11] = assay: Antiviral activity against Hepatitis C virus subtype 1b expressing NS3 R155K mutant infected in HuH7 cells after 48 hrs by luciferase reporter assay; type: functional, organism-based, Hepacivirus hominis; conditions: genotype 1b, Huh-7, 48 h; how it was run: as §2
Hepatitis C virus [12] = assay: Antiviral activity against Hepatitis C virus subtype 1b expressing NS3 F43S mutant infected in HuH7 cells after 48 hrs by luciferase reporter assay; type: functional, organism-based, Hepacivirus hominis; conditions: genotype 1b, Huh-7, 48 h; how it was run: as §2
Hepatitis C virus [13] = assay: Antiviral activity against Hepatitis C virus subtype 1b expressing NS3 Q41R mutant infected in HuH7 cells after 48 hrs by luciferase reporter assay; type: functional, organism-based, Hepacivirus hominis; conditions: genotype 1b, Huh-7, 48 h; how it was run: as §2
Hepatitis C virus [14] = assay: Ratio of EC50 for Hepatitis C virus subtype 1b expressing NS3 Q41R mutant to EC50 for Hepatitis C virus subtype 1b expressing WT NS3 infected in HuH7 cells after 48 hrs by luciferase reporter assay; type: functional, Hepacivirus hominis, genotype 1b, Huh-7; how it was run: as §1
Hepatitis C virus [15] = assay: Ratio of EC50 for Hepatitis C virus subtype 1b expressing NS3 R155M mutant to EC50 for Hepatitis C virus subtype 1b expressing WT NS3 infected in HuH7 cells after 48 hrs by luciferase reporter assay; type: functional, Hepacivirus hominis, genotype 1b, Huh-7; how it was run: as §1
[16] = Inhibition of Hepatitis C virus subtype 2a NS3/4A protease
[17] = Inhibition of Hepatitis C virus subtype 6a NS3/4A protease
Hepatitis C virus [18] = assay: Antiviral activity against Hepatitis C virus subtype 1b expressing NS3 Q80L mutant infected in HuH7 cells after 48 hrs by luciferase reporter assay; type: functional, organism-based, Hepacivirus hominis; conditions: genotype 1b, Huh-7, 48 h; how it was run: as §2
Hepatitis C virus [19] = assay: Antiviral activity against Hepatitis C virus subtype 1b expressing NS3 V170A mutant infected in HuH7 cells after 48 hrs by luciferase reporter assay; type: functional, organism-based, Hepacivirus hominis; conditions: genotype 1b, Huh-7, 48 h; how it was run: as §2
[20] = Inhibition of Hepatitis C virus subtype 4a NS3/4A protease
Hepatitis C virus [21] = assay: Antiviral activity against Hepatitis C virus infected in HuH7 cells assessed as cell viability at 25 times EC50 after 2 to 3 weeks by neutral red assay in presence of 1,000 ug/ml G418; type: functional, organism-based; conditions: Hepacivirus hominis; Huh-7
How it was run: (§3)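 Huh7-Luc genotype 1b (con1, clone ET) replicon cells, 20,000 per 10-cm dish in DMEM with 1,000 μg/ml G418. Cells got one inhibitor or a two-inhibitor combination, dosed as multiples of each inhibitor's EC50 from a genotype 1b luciferase replicon assay. Held at 37°C, 5% CO2, with medium plus compound refreshed twice weekly. After 2–3 weeks, surviving colonies were stained with neutral red and counted. Three independent experiments.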

Hepatitis C virus [22] = assay: Antiviral activity against Hepatitis C virus subtype 2a JFH1 infected in HuH7.5 cells assessed as occurrence of the viral-induced CPE at 4000 nM after 3 days by luciferase reporter assay; type: functional, organism-based; conditions: Hepacivirus hominis
Hepatitis C virus [23] = assay: Antiviral activity against Hepatitis C virus subtype 2a JFH1 infected in HuH7.5 cells assessed as decline in viral RNA replication at 500 nM after 14 passages by TaqMan RT-PCR; type: functional, organism-based; conditions: Hepacivirus hominis
How it was run: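 Huh7.5 cells electroporated with JFH-1wt RNA (genotype 2a, no reporter) in Cytomix with 2 mM ATP and 5 mM glutathione, then 500,000 cells seeded. From day 3, cells passaged with inhibitor at 500 nM or vehicle. HCV RNA quantified at each passage by TaqMan real-time RT-PCR, normalised to host RPL13A RNA by comparative CT. Day-3 level set as 100%.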

Hepatitis C virus [24] = assay: Antiviral activity against Hepatitis C virus subtype 1b infected in HuH7 cells after 72 hrs by luciferase reporter gene assay; conditions: genotype 1b, Huh-7, 72 h
Hepatitis C virus [25] = assay: Antiviral activity against Hepatitis C virus subtype 2a JFH1 infected in HuH7.5 cells assessed as viral RNA replication after initial decline at 500 nM after 3 days by TaqMan RT-PCR; type: functional, organism-based; conditions: Hepacivirus hominis
[26] = Inhibition of Hepatitis C virus subtype 5a NS3/4A protease
Hepatitis C virus [27] = assay: Antiviral activity against Hepatitis C virus infected in HuH7 cells assessed as cell viability at 2.5 times EC50 after 2 to 3 weeks by neutral red assay in presence of 1,000 ug/ml G418; type: functional, organism-based; conditions: Hepacivirus hominis; Huh-7; how it was run: as §3
Hepatitis C virus [28] = assay: Antiviral activity against Hepatitis C virus subtype 1a infected in human assessed as suppression of viral RNA level at 200 mg administered SID for 5 days measured after 3 days last postdose; type: functional, organism-based; conditions: Hepacivirus hominis
[29] = Inhibition of Hepatitis C virus subtype 1a NS3/4A protease

Row | Structure (SMILES) | Ratio EC50 (Hepatitis C virus [1]) | Ratio EC50 (Hepatitis C virus [2]) | Ratio EC50 (Hepatitis C virus [3]) | Ratio EC50 (Hepatitis C virus [4]) | EC50 (Hepatitis C virus [5]) [nM] | EC50 (Hepatitis C virus [6]) [nM] | Ratio EC50 (Hepatitis C virus [7]) | Ratio EC50 (Hepatitis C virus [8]) | Ratio EC50 (Hepatitis C virus [9]) | EC50 (Hepatitis C virus [10]) [nM] | EC50 (Hepatitis C virus [11]) [nM] | EC50 (Hepatitis C virus [12]) [nM] | EC50 (Hepatitis C virus [13]) [nM] | Ratio EC50 (Hepatitis C virus [14]) | Ratio EC50 (Hepatitis C virus [15]) | EC50 (Hepatitis C virus [18]) [nM] | EC50 (Hepatitis C virus [19]) [nM] | also measured
1 | COc1ccc2c(O[C@@H]3C[C@H]4C(=O)N[C@]5(C(=O)O)C[C@H]5/C=C\CCCCC[C@H](NC(=O)OC5CCCC5)C(=O)N4C3)cc(-c3csc(NC(C)C)n3)nc2c1 [CILUPREVIR] | 1.6 | 1.2 | 242 | 2488 | 685 | 4.8 | 0.6 | 772 | 2085 | 5.8 | 489 | 1 | 2.3 | 2.8 | 68 |  |  | 
2 | CCC[C@H](NC(=O)[C@@H]1[C@H]2CCC[C@H]2CN1C(=O)[C@@H](NC(=O)[C@@H](NC(=O)c1cnccn1)C1CCCCC1)C(C)(C)C)C(=O)C(=O)NC1CC1 [TELAPREVIR] | 0.6 | 10 | 2.5 | 1.2 | 22700 |  | 7.5 |  | 112 |  | 1470 | 749 |  |  | 14 |  |  | 
3 | COc1ccc2c(O[C@@H]3C[C@H]4C(=O)N[C@]5(C(=O)NS(=O)(=O)C6CC6)C[C@H]5/C=C\CCCCN(C)C(=O)[C@@H]4C3)cc(-c3nc(C(C)C)cs3)nc2c1C [SIMEPREVIR] | 6.9 | 2 | 1.6 | 666 | 314 | 52 | 0.6 | 270 | 177 | 3610 | 260 | 83 | 18 | 1.7 | 0.4 | 12 | 22 | IC50 [16]: < 13 nM; IC50 [17]: < 13 nM; IC50 [20]: < 13 nM; inhibition (Hepatitis C virus [21]): inactive; inhibition (Hepatitis C virus [22]): Active; inhibition (Hepatitis C virus [23]): Active; EC50 (Hepatitis C virus [24]): 8 nM; inhibition (Hepatitis C virus [25]): inactive; IC50 [26]: < 13 nM; inhibition (Hepatitis C virus [27]): inactive; inhibition (Hepatitis C virus [28]): Active; Ki [29]: 0.4 nM
4 | CC(C)(C)NC(=O)N[C@H](C(=O)N1C[C@H]2[C@@H]([C@H]1C(=O)NC(CC1CCC1)C(=O)C(N)=O)C2(C)C)C(C)(C)C (some centres undefined) [BOCEPREVIR] | 0.5 | 1.8 | 1.4 | 2.4 | 5460 | 210 | 2.1 | 2.7 | 75 | 417 | 743 | 333 |  |  | 5.7 | 133 | 1550 | 
